Experimental data taken from ChEMBL document CHEMBL4819008, “Design, synthesis, and evaluation of "dual-site"-binding diarylpyrimidines targeting both NNIBP and the NNRTI adjacent site of the HIV-1 reverse transcriptase” (Eur J Med Chem, 2021).

What was measured:
[1] = tested on: Human immunodeficiency virus 1; test: Antiviral activity against wild type HIV1 NL4-3 infected in human TZM-bl cells assessed as reduction in viral infection measured after 1 day by luciferase reporter gene assay based luminiscence assay; assay type: functional, organism-based; settings: Human immunodeficiency virus 1, NL4-3, TZM-bl, 24 h
In short: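 TZM-bl cells got a single-round infection with 800 TCID50 of NL4-3 at various compound concentrations, top concentration 100 ng/mL. Luminescence was read 1 day post-infection. EC50 is the concentration giving a 50% decrease in luciferase RLU versus control wells, determined in at least triplicate.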

[2] = Cytotoxicity against human TZM-bl cells assessed as reduction in cell viability measured after 1 day by CytoTox-Glo assay; assay type: cell-based
In short: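 TZM-bl cells were cultured 1 day with various compound concentrations, in parallel with the antiviral assay, top concentration 100 ng/mL. Viable cells were measured by CytoTox-Glo. CC50 is the concentration causing a 50% reduction in cell viability.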

[3] = Selectivity index, ratio of CC50 for human TZM-bl cells to EC50 for wild type HIV1 NL4-3 infected in human TZM-bl cells; assay type: toxicity, cell-based; settings: read-out: Ratio CC50/EC50
In short: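 Selectivity index is CC50/EC50, with both values from the TZM-bl assays: NL4-3 single-round luciferase infection and CytoTox-Glo viability, each over 1 day.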

[4] = tested on: Human immunodeficiency virus 1; test: Antiviral activity against wild type HIV-1 3B infected in human MT4 cells assessed as inhibition of virus-induced cytopathic effect measured after 5 days by MTT assay; assay type: functional, organism-based; settings: Human immunodeficiency virus 1, 3B, MT4, 120 h
In short: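 MT-4 cells at 6 × 10^5 cells/mL were infected with virus stock at 100–300 CCID50 in the presence of serial 5-fold compound dilutions, in triplicate wells. Viability was read by MTT reduction 5 days after infection, with absorbance at 540 and 690 nm and the median OD of three wells used. EC50 is the concentration giving 50% protection from viral cytopathicity.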

[5] = Cytotoxicity against human MT4 cells assessed as reduction in cell viability measured after 5 days by MTT assay; assay type: cell-based; settings: time 5 day
In short: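 Mock-infected MT-4 cells (6 × 10^5 cells/mL) were run in parallel with the infected wells, under serial 5-fold compound dilutions in triplicate. MTT viability was read after 5 days and the median OD of three wells used. CC50 is the concentration that reduced OD540 of the mock-infected cells by 50%.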

[6] = Selectivity index, ratio of CC50 for human MT4 cells to EC50 for wild type HIV-1 3B infected in human MT4 cells; assay type: toxicity, cell-based; settings: read-out: Ratio CC50/EC50
[7] = tested on: Human immunodeficiency virus 1; test: Antiviral activity against HIV-1 harboring reverse transcriptase L100I mutant infected in human MT4 cells assessed as inhibition of virus induced cytopathic effect measured after 5 days by MTT assay; assay type: functional, organism-based; settings: Human immunodeficiency virus 1, MT4, 120 h
In short: (§1)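 MT-4 cells, exponentially growing, resuspended at 6 × 10^5 cells/mL and infected with the mutant HIV-1 stock at 100–300 CCID50. Compounds were added as 5-fold serial dilutions, in triplicate wells, alongside mock-infected wells. After 5 days, viability was read by MTT reduction at 540 and 690 nm using the median OD of three wells. EC50 is the concentration giving 50% protection from viral cytopathogenicity.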

[8] = tested on: Human immunodeficiency virus 1; test: Antiviral activity against HIV-1 harboring reverse transcriptase K103N mutant infected in human MT4 cells assessed as inhibition of virus induced cytopathic effect measured after 5 days by MTT assay; assay type: functional, organism-based; settings: Human immunodeficiency virus 1, MT4, 120 h; in short: as §1
[9] = tested on: Human immunodeficiency virus 1; test: Antiviral activity against HIV-1 harboring reverse transcriptase Y181C mutant infected in human MT4 cells assessed as inhibition of virus induced cytopathic effect measured after 5 days by MTT assay; assay type: functional, organism-based; settings: Human immunodeficiency virus 1, MT4, 120 h; in short: as §1
[10] = tested on: Human immunodeficiency virus 1; test: Antiviral activity against HIV-1 harboring reverse transcriptase Y188L mutant infected in human MT4 cells assessed as inhibition of virus induced cytopathic effect measured after 5 days by MTT assay; assay type: functional, organism-based; settings: Human immunodeficiency virus 1, MT4, 120 h; in short: as §1
[11] = tested on: Human immunodeficiency virus 1; test: Antiviral activity against HIV-1 harboring reverse transcriptase E138K mutant infected in human MT4 cells assessed as inhibition of virus induced cytopathic effect measured after 5 days by MTT assay; assay type: functional, organism-based; settings: Human immunodeficiency virus 1, MT4, 120 h; in short: as §1
[12] = tested on: Human immunodeficiency virus 1; test: Antiviral activity against HIV-1 harboring reverse transcriptase F227L/V106A mutant infected in human MT4 cells assessed as inhibition of virus induced cytopathic effect measured after 5 days by MTT assay; assay type: functional, organism-based; settings: Human immunodeficiency virus 1, MT4, 120 h; in short: as §1
[13] = tested on: Human immunodeficiency virus 1; test: Antiviral activity against HIV-1 harboring reverse transcriptase RES056 mutant infected in human MT4 cells assessed as inhibition of virus induced cytopathic effect measured after 5 days by MTT assay; assay type: functional, organism-based; settings: Human immunodeficiency virus 1, MT4, 120 h; in short: as §1
[14] = Antiviral activity against HIV-2 ROD infected in human MT4 cells assessed as protection against virus-induced cytopathic effect measured after 5 days by MTT assay; settings: Human immunodeficiency virus 2, ISOLATE ROD, MT4, 120 h
[15] = target: Human immunodeficiency virus type 1 reverse transcriptase (Human immunodeficiency virus 1, UniProt Q72547); test: Inhibition of HIV-1 reverse transcriptase assessed as reduction in biotin-dUTP incorporation into cDNA incubated for 1 hr with DIG-dUTP, biotin-dUTP and dTTP followed by transferring onto streptavidin-coated plate and measured after 1 hr by ELISA
In short: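 Recombinant WT HIV-1 RT was tested with a Roche colorimetric kit. Enzyme, reconstituted template, DIG-dUTP, biotin-dUTP and dTTP were incubated 1 h at 37 °C in incubation buffer with or without inhibitor. The mix was then held 1 h at 37 °C on a streptavidin-coated plate, then anti-DIG-POD 1 h at 37 °C, then ABTS at 25 °C, and read at OD405.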

Compound	EC50 [1]	CC50 at 24 h [2]	selectivity ratio [3]	EC50 [4]	CC50 at 120 h [5]	selectivity ratio [6]	EC50 [7]	EC50 [8]	EC50 [9]	EC50 [10]	EC50 [11]	EC50 [12]	EC50 [13]	EC50 [14]	IC50 [15]
Cc1cc(C#N)cc(C)c1Oc1nc(Nc2ccc(C#N)cc2)ncc1/C=C/C(=O)NCC1CCN(S(C)(=O)=O)C1 (stereo not given)	13.6 nM	> 175 nM	> 13	–	–	–	–	–	–	–	–	–	–	–	–
Cc1cn([C@H]2C[C@H](N=[N+]=[N-])[C@@H](CO)O2)c(=O)[nH]c1=O [ZIDOVUDINE]	7.5 nM	> 6300 nM	> 1000	18.3 nM	> 7500 nM	> 410	7 nM	12.6 nM	8.7 nM	9.9 nM	14.5 nM	4.7 nM	20.1 nM	–	–
Cc1cc(C#N)cc(C)c1Oc1nc(Nc2ccc(C#N)cc2)ncc1/C=C/C(=O)NCCN1CCOCC1	3.44 nM	> 190 nM	> 56	8.5 nM	22400 nM	2630	263 nM	18.5 nM	108 nM	123 nM	21.8 nM	462 nM	1750 nM	> 22400 nM	–
Cc1cc(C#N)cc(C)c1Oc1nc(Nc2ccc(C#N)cc2)ncc1/C=C/C(=O)N1CCN(C=O)CC1	49.3 nM	> 197 nM	> 4	–	–	–	–	–	–	–	–	–	–	–	–
Cc1cc(C#N)cc(C)c1Oc1nc(Nc2ccc(C#N)cc2)ncc1/C=C/C(=O)NCCOCCO	4.81 nM	> 200 nM	> 42	27.1 nM	61800 nM	2280	227 nM	50.3 nM	197 nM	146 nM	47.1 nM	318 nM	1050 nM	> 61800 nM	–
Cc1cc(C#N)cc(C)c1Oc1nc(Nc2ccc(C#N)cc2)ncc1/C=C/C(=O)NC1CCN(S(C)(=O)=O)CC1	14.2 nM	> 175 nM	> 12	–	–	–	–	–	–	–	–	–	–	–	–
Cc1cc(C#N)cc(C)c1Oc1nc(Nc2ccc(C#N)cc2)ncc1/C=C/C(=O)NCC1CCN(S(C)(=O)=O)CC1	12.8 nM	> 171 nM	> 13	–	–	–	–	–	–	–	–	–	–	–	–
Cc1cc(C#N)cc(C)c1Oc1nc(Nc2ccc(C#N)cc2)ncc1/C=C/C(=O)N1CCOCC1	20 nM	> 208 nM	> 10	–	–	–	–	–	–	–	–	–	–	–	–
O=C1Nc2ccc(Cl)cc2[C@@](C#CC2CC2)(C(F)(F)F)O1 [EFAVIRENZ]	5.2 nM	> 6300 nM	> 1210	2.5 nM	> 6300 nM	> 2570	30.8 nM	63.7 nM	5.2 nM	148 nM	5.7 nM	169 nM	273 nM	–	–
Cc1ccnc2c1NC(=O)c1cccnc1N2C1CC1 [NEVIRAPINE]	281 nM	> 15000 nM	> 53	–	> 9500 nM	> 113	373 nM	1470 nM	2320 nM	3390 nM	72.8 nM	2730 nM	6750 nM	–	–
Cc1cc(C#N)cc(C)c1Oc1nc(Nc2ccc(C#N)cc2)ncc1/C=C/C(=O)N1CCN(S(C)(=O)=O)CC1	13.8 nM	> 179 nM	> 13	–	–	–	–	–	–	–	–	–	–	–	–
Cc1cc(C#N)cc(C)c1Oc1nc(Nc2ccc(C#N)cc2)ncc1/C=C/C(=O)NC1CC1	5.1 nM	> 221 nM	> 44	–	–	–	–	–	–	–	–	–	–	–	–
Cc1cc(C#N)cc(C)c1Oc1nc(Nc2ccc(C#N)cc2)ncc1/C=C/C(=O)N1CCN(C(=O)C(F)(F)F)CC1	13.7 nM	> 174 nM	> 13	–	–	–	–	–	–	–	–	–	–	–	–
Cc1cc(C#N)cc(C)c1Oc1nc(Nc2ccc(C#N)cc2)ncc1/C=C/C(=O)N1CCN(S(=O)(=O)C(F)(F)F)CC1	> 164 nM	> 164 nM	> 1	–	–	–	–	–	–	–	–	–	–	–	–
Cc1cc(C#N)cc(C)c1Oc1nc(Nc2ccc(C#N)cc2)ncc1/C=C/C(=O)NCCCN1CCOCC1	3.53 nM	> 186 nM	> 53	10.5 nM	23000 nM	2200	254 nM	22 nM	124 nM	212 nM	22.6 nM	443 nM	1210 nM	> 23000 nM	–
Cc1cc(C#N)cc(C)c1Oc1nc(Nc2ccc(C#N)cc2)ncc1/C=C/C(=O)NC1CCN(S(C)(=O)=O)C1 (stereo not given)	14.7 nM	> 179 nM	> 12	–	–	–	–	–	–	–	–	–	–	–	–
Cc1cc(C#N)cc(C)c1Oc1nc(Nc2ccc(C#N)cc2)ncc1/C=C/C(=O)NC1CCN(C(=O)C(F)(F)F)CC1	> 170 nM	> 170 nM	> 1	–	–	–	–	–	–	–	–	–	–	–	–
Cc1cc(C#N)cc(C)c1Oc1nc(Nc2ccc(C#N)cc2)ncc1/C=C/C(=O)NCCN1CCN(S(C)(=O)=O)CC1	4.16 nM	> 166 nM	> 40	6.1 nM	5900 nM	955	78.6 nM	8.7 nM	48.6 nM	101 nM	20.9 nM	251 nM	808 nM	> 5860 nM	–
Cc1cc(C#N)cc(C)c1Oc1nc(Nc2ccc(C#N)cc2)ncc1SCC(=O)NCCCN1CCOCC1	3.77 nM	> 179 nM	> 48	3.7 nM	24000 nM	6540	16.3 nM	2.2 nM	19.1 nM	38.7 nM	37.3 nM	182 nM	332 nM	> 24000 nM	35 nM
Cc1cc(C#N)cc(C)c1Oc1nc(Nc2ccc(C#N)cc2)nc(N)c1Br [ETRAVIRINE]	1.45 nM	> 229 nM	–	–	> 4600 nM	–	10.2 nM	2.3 nM	–	15.5 nM	–	8.2 nM	60.2 nM	–	–
Cc1cc(C#N)cc(C)c1Oc1nc(Nc2ccc(C#N)cc2)ncc1/C=C/C(=O)NCCc1c[nH]c2ccccc12	81.3 nM	> 180 nM	> 2	–	–	–	–	–	–	–	–	–	–	–	–
CC(=O)N1CCN(C(=O)/C=C/c2cnc(Nc3ccc(C#N)cc3)nc2Oc2c(C)cc(C#N)cc2C)CC1	49.9 nM	> 192 nM	> 4	–	–	–	–	–	–	–	–	–	–	–	–
CCOC(=O)/C=C/c1cnc(Nc2ccc(C#N)cc2)nc1Oc1c(C)cc(C#N)cc1C	18.7 nM	> 227 nM	> 12	–	–	–	–	–	–	–	–	–	–	–	–
Cc1cc(C#N)cc(C)c1Oc1nc(Nc2ccc(C#N)cc2)ncc1/C=C/C(N)=O	5.36 nM	> 243 nM	> 45	–	–	–	–	–	–	–	–	–	–	–	–
Cc1cc(C#N)cc(C)c1Oc1nc(Nc2ccc(C#N)cc2)ncc1/C=C/C(=O)NC1CCN(S(=O)(=O)C(F)(F)F)CC1	> 160 nM	> 160 nM	> 1	–	–	–	–	–	–	–	–	–	–	–	–
